Experimental data: ChEMBL document CHEMBL5131563, “Accelerated Identification of Cell Active KRAS Inhibitory Macrocyclic Peptides using Mixture Libraries and Automated Ligand Identification System (ALIS) Technology” (J Med Chem, 2022)
*1 amine or outer side, *2 acyl side, *3 side chain or, on linkers, in order; H or OH if unused. Where a SMILES comes first, the peptide text is derived from it. Bridges are numbered along the chain shown (N, C = ends). [ ]: non-standard residue; d: D form. Phe(3,4,5-F3) = N[C@@H](Cc1cc(F)c(F)c(F)c1)C(=O)O; Pro(3R-Ph) = O=C(O)[C@H]1NCC[C@@H]1c1ccccc1; Ala(4-thiazolyl) = N[C@@H](Cc1cscn1)C(=O)O; Bip = N[C@@H](Cc1ccc(-c2ccccc2)cc1)C(=O)O; X5 = C[C@H]1CCN([*:1])[C@@H]1C(=O)[*:2]; Abu(4-CN) = N#CCC[C@H](N)C(=O)O; Aad = N[C@@H](CCCC(=O)O)C(=O)O; Ahp(2) = CCCCC[C@H](N)C(=O)O; Cba = N[C@@H](CC1CCC1)C(=O)O

Target: GTPase KRas (Homo sapiens, UniProt P01116, G12D)
Test: Inhibition of recombinant biotinylated KRAS G12D mutant (unknown origin) assessed as inhibition of SOS-catalyzed nucleotide exchange preincubated for 60 mins followed by addition of human SOS protein and unlabeled GTP and measured after 60 mins by TR-FRET analysis
How it was run: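 Biotinylated KRAS G12D was treated in EDTA buffer (1 h, RT), then loaded at 90 nM with 900 nM Bodipy-GDP and 15 nM Tb-streptavidin in Mg2+ buffer, HEPES pH 7.5 (6 h, RT). It was used at 1.5 nM assay solution with a 10-point, 3-fold DMSO compound series for 60 min at RT. A solution of 120 nM human SOS plus GTP was added for 60 min. The read-out was TR-FRET at 520/495 nm, normalized to DMSO and saturating-inhibitor controls, with a 4-parameter fit.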

GTPase KRas, sequence (P01116 whole entry G12D): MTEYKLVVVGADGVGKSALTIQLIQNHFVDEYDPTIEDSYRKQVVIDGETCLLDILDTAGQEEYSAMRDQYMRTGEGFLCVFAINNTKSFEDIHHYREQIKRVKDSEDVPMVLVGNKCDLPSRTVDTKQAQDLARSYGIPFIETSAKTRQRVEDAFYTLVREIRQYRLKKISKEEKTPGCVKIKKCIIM

| Compound | IC50 |
| --- | --- |
| CC[C@H](C)[C@@H]1NC(=O)[C@H](Cc2ccc(O)cc2)NC(=O)[C@H](CC(C)C)NC(=O)[C@@H]2CCCN2C(=O)[C@@H](NC(=O)[C@H](CCCNC(=N)N)NC(=O)[C@H](CCCNC(=N)N)NC(C)=O)CSSC[C@@H](C(=O)N[C@@H](CCCNC(=N)N)C(=O)N[C@@H](CCCNC(=N)N)C(N)=O)NC(=O)[C@H](C(C)C)NC(=O)[C@@H]2CCCN2C(=O)[C@H](CC(=O)O)NC(=O)[C@H](Cc2cc(F)c(F)c(F)c2)NC(=O)[C@H](Cc2cscn2)NC1=O (Ac-RRCPLYI[Ala(4-thiazolyl)][Phe(3,4,5-F3)]DPVCRR-NH2; disulfide 3-13) | > 11100 nM |
| CC[C@H](C)[C@@H]1NC(=O)[C@H](Cc2ccc(-c3ccccc3)cc2)NC(=O)[C@H](CC(C)C)NC(=O)[C@@H]2CCCN2C(=O)[C@@H](NC(=O)[C@H](CCCNC(=N)N)NC(=O)[C@H](CCCNC(=N)N)NC(C)=O)CSSC[C@@H](C(=O)N[C@@H](CCCNC(=N)N)C(=O)N[C@@H](CCCNC(=N)N)C(N)=O)NC(=O)[C@H](CCC#N)NC(=O)[C@@H]2CCCN2C(=O)[C@H](CC(=O)O)NC(=O)[C@H](Cc2ccc(O)cc2)NC(=O)[C@H](CO)NC1=O (Ac-RRCPL[Bip]ISYDP[Abu(4-CN)]CRR-NH2; disulfide 3-13) | 24 nM |
| CCCCC[C@@H]1NC(=O)[C@@H]2CCCN2C(=O)[C@H](CC(=O)O)NC(=O)[C@H](Cc2ccc(O)cc2)NC(=O)[C@H](CO)NC(=O)[C@H]([C@@H](C)CC)NC(=O)[C@H](Cc2ccc(-c3ccccc3)cc2)NC(=O)[C@H](CC(C)C)NC(=O)[C@@H]2CCCN2C(=O)[C@@H](NC(=O)[C@H](CCCNC(=N)N)NC(=O)[C@H](CCCNC(=N)N)NC(C)=O)CSSC[C@@H](C(=O)N[C@@H](CCCNC(=N)N)C(=O)N[C@@H](CCCNC(=N)N)C(N)=O)NC1=O (Ac-RRCPL[Bip]ISYDP[Ahp(2)]CRR-NH2; disulfide 3-13) | 5 nM |
| CC[C@H](C)[C@@H]1NC(=O)[C@H](Cc2ccc(-c3ccccc3)cc2)NC(=O)[C@H](CC(C)C)NC(=O)[C@@H]2CCCN2C(=O)[C@@H](NC(=O)[C@H](CCCNC(=N)N)NC(=O)[C@H](CCCNC(=N)N)NC(C)=O)CSSC[C@@H](C(=O)N[C@@H](CCCNC(=N)N)C(=O)N[C@@H](CCCNC(=N)N)C(N)=O)NC(=O)[C@H](CCCC(=O)O)NC(=O)[C@@H]2[C@@H](C)CCN2C(=O)[C@H](CC(=O)O)NC(=O)[C@H](Cc2ccc(O)cc2)NC(=O)[C@H](CO)NC1=O (Ac-RRCPL[Bip]ISYD[X5][Aad]CRR-NH2; disulfide 3-13) | 43 nM |
| CC[C@H](C)[C@@H]1NC(=O)[C@H](Cc2ccc(-c3ccccc3)cc2)NC(=O)[C@H](CC(C)C)NC(=O)[C@@H]2[C@@H](c3ccccc3)CCN2C(=O)[C@@H](NC(=O)[C@H](CCCNC(=N)N)NC(=O)[C@H](CCCNC(=N)N)NC(C)=O)CSSC[C@@H](C(=O)N[C@@H](CCCNC(=N)N)C(=O)N[C@@H](CCCNC(=N)N)C(N)=O)NC(=O)[C@H](C(C)C)NC(=O)[C@@H]2CCCN2C(=O)[C@H](CC(=O)O)NC(=O)[C@H](Cc2ccc(O)cc2)NC(=O)[C@H](CO)NC1=O (Ac-RRC[Pro(3R-Ph)]L[Bip]ISYDPVCRR-NH2; disulfide 3-13) | 1 nM |
| CC[C@H](C)[C@@H]1NC(=O)[C@H](Cc2ccc(-c3ccccc3)cc2)NC(=O)[C@H](CC2CCC2)NC(=O)[C@@H]2[C@@H](c3ccccc3)CCN2C(=O)[C@@H](NC(=O)[C@H](CCCNC(=N)N)NC(=O)[C@H](CCCNC(=N)N)NC(C)=O)CSSC[C@@H](C(=O)N[C@@H](CCCNC(=N)N)C(=O)N[C@@H](CCCNC(=N)N)C(N)=O)NC(=O)[C@H](C(C)C)NC(=O)[C@@H]2CCCN2C(=O)[C@H](CC(=O)O)NC(=O)[C@H](Cc2ccc(O)cc2)NC(=O)[C@H](CO)NC1=O (Ac-RRC[Pro(3R-Ph)][Cba][Bip]ISYDPVCRR-NH2; disulfide 3-13) | 7 nM |
